Compound activity as filed in PubChem.
Apaf-1 act – activators of human Apaf-1 apoptosome. O14727. 0.31% of 330,000 active. activity change, negative = activation, % at 20 µM. AID 489031. Apaf-1 apoptosome caspase-3 activation, DEVD-Rh110 fluorescence; stronger effect = lower value;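 active = activity change at or below -40% at 20 µM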
Target sequence (O14727 whole entry, looked up): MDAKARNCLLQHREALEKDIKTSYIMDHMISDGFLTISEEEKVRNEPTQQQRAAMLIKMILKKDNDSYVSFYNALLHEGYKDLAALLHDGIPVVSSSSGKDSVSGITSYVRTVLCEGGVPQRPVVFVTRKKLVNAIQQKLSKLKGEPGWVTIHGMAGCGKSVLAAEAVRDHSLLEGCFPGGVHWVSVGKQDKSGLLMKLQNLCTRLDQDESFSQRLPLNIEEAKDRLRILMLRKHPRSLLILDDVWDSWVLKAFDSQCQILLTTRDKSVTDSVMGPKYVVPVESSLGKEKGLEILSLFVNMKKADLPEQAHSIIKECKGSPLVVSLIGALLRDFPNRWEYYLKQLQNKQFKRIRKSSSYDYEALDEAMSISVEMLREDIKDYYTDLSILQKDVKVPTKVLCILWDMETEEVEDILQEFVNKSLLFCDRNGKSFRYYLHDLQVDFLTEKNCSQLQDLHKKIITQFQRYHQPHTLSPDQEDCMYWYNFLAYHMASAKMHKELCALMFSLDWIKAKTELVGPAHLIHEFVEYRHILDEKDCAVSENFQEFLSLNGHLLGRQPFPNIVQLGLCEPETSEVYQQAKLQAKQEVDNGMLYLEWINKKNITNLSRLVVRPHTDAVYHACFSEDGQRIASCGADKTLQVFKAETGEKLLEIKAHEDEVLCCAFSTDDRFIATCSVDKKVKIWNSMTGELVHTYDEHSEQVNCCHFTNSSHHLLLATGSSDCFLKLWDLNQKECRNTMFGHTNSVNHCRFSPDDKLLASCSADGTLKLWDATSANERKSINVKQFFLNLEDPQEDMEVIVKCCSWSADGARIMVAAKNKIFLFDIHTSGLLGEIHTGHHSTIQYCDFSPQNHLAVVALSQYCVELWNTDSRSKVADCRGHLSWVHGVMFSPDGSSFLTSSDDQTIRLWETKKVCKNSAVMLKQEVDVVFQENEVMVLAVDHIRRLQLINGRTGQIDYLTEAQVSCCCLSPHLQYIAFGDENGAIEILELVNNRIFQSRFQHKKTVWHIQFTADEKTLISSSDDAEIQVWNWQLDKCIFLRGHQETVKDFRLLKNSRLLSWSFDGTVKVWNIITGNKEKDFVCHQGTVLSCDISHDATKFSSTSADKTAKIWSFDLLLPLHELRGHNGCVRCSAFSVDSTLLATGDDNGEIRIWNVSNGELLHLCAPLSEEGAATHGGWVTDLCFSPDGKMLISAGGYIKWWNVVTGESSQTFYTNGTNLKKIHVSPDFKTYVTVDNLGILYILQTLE
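Assay system – biochemical Apaf-1 apoptosome reconstitution · Medium – 20 mM HEPES buffer, pH 7.5, containing CHAPS and BSA · Incubation – 30 min preincubation, 50 min reaction, room temperature · Measured by – Caspase-3-released Rh110 fluorescence, 540 nm emission, 480 nm excitation · Read-out – Caspase-3 cleavage activity downstream of Apaf-1 activation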
* marks the source's active call; other numbers are inactive results. A selection follows.

SMILES	Apaf-1 act
CCCCn1c2ccccc2c2nnc(SCC(=O)NC3=NN=C(c4ccccc4)CS3)nc21	-68.9*
CC(C)=CCC/C(C)=C/CNC(=O)C[C@H]1C[C@H](C(=O)N2CCOCC2)[C@@]2(C)c3[nH]c4cc(-c5ccco5)ccc4c3CCN2C1=O	44.4
CCc1cc(CNC(=O)c2ccc(OC3CCN(CCc4ccccc4)CC3)cc2)on1	-41.4*
CCC(C)Sc1ccc(-c2nc3cnccn3c2NC2CCCCC2)cc1 (stereo not drawn)	45.2
CC(CS(=O)(=O)c1ccc2c(c1)NC(=O)CS2)C(=O)NCc1ccccc1Cl (stereo not drawn)	-158.0*
CCC1=NNc2cccc3c(OC)ccc1c23	52.1
O=C(O)c1ccc2c3c(ncnc13)-c1ccccc1C2=O	44.0
Cc1ccc(C(=O)NC2(O)C(=O)c3ccccc3C2=O)cc1C	96.8
O=C1C(Cl)=C(N2CCC(C(=O)O)CC2)C(=O)c2ccccc21	74.9
CC/C(=C(/CC)c1ccc(O)cc1)c1ccc(O)cc1	-151.0*
O=C(O)CCCNC(=O)C(c1ccccc1)c1ccccc1	-4.7
O=C(NCC(F)(F)F)c1ccc(S(=O)(=O)Nc2ccccc2N2CCCC2)cc1	54.2
CCC1(c2ccccc2)NC(=O)N(CC(=O)Nc2cc(Cl)ccc2N2CCN(C)CC2)C1=O (stereo not drawn)	58.2
COc1ccc(C2(c3ccc(OC)cc3)NC(=O)N(CC(=O)N(C)C)C2=O)cc1	-130.8*
CNC[C@H]1Oc2ccc(NC(=O)Nc3ccc(OC)cc3)cc2C(=O)N([C@@H](C)CO)C[C@H]1C	44.7
Nc1scc2c(C(=O)N/N=C/c3ccc(Cl)cc3)nn(-c3ccccc3)c(=O)c12	42.4
Fc1ccc(NC(=S)Nc2cccc3ccccc23)cc1F	80.6
N#CC1=C(N)Oc2n[nH]c(-c3cccs3)c2C1c1ccsc1 (stereo not drawn)	82.9
Cc1cc(C(=O)N/N=C2\CC(=O)c3ccccc32)c(C)n1-c1ccc(F)cc1	68.9
CCC(C)N(C(=O)COC(=O)c1cc([N+](=O)[O-])ccc1N1CCOCC1)C1CCS(=O)(=O)C1 (stereo not drawn)	78.1
CN(C)C=Nc1c(Br)cc(Br)c2nonc12	42.9
CCc1cccc(C)c1NC(=S)NCc1ccc2c(c1)cc(C)n2C	54.6
COc1cc(Cl)c(NC2=CC(=O)C(=O)c3ccccc32)c(OC)c1	91.9
O=C(CCC1CCCCC1)NCCN1C2=NC[C@@H](Cc3ccccc3)N2C[C@H]1Cc1ccc(O)cc1	45.1
CCCC(=Nc1ccc(N)cc1)C1=C(O)C(C(=O)OC)C(C)(C)CC1=O (stereo not drawn)	67.0
SMILES	Apaf-1 act
Cc1c(CCC(C)C)c(=O)n2c([nH]c3ccccc32)c1C#N	59.6
Cc1nc2sccn2c(=O)c1CCN1CCC(=C(c2ccc(F)cc2)c2ccc(F)cc2)CC1	42.3
Cc1cccc(CN2C(=O)/C(=C\c3ccc(C(=O)NCCCN4CCN(C)CC4)cc3)Oc3ccccc32)c1	52.5
Cc1ccc(C(=O)NC(=S)Nc2cccc3nsnc23)cc1	58.9
N#C/C(=C/c1ccc(OCc2ccc(C(=O)O)cc2)c(Br)c1)c1cccc(F)c1	-335.2*
O=C(O)c1ccccc1-c1ccc(/C=c2\sc3nc4cc(Br)cnc4n3c2=O)o1	72.2
Cc1ccc(S(=O)(=O)/N=C2\C=C(Nc3cccc(C(=O)O)c3)C(=O)c3ccccc32)cc1	93.6
COc1ccc(CNc2ccc3cn[nH]c3c2)c(OC)c1OC	46.2
COC(=O)C1=C(C)N(Cc2ccccc2)C(=NCC(C)C)N[C@H]1c1cccc(C(F)(F)F)c1	58.0
CCOC(=O)c1c2c(n(C)c1COC)C(=O)C(=O)c1ccc(Br)cc1-2	96.8
CCCC1=Nc2cc(C(=O)NCCCOCC)ccc2Sc2ccccc21	45.4
O=C(Nc1ccc(-c2nc3ccc(NC(=O)c4cccs4)cc3[nH]2)cc1)c1cccs1	68.9
COc1ccc(NC(=O)CN2C(=O)S/C(=C/c3cccn3-c3ccc(C(=O)O)cc3)C2=O)cc1	-239.7*
COc1ccc(C(=O)COC(=O)CCCN=C2NS(=O)(=O)c3ccccc32)c(OC)c1	50.7
COc1cc(/C=C2\C(=O)N(c3ccc(S(N)(=O)=O)cc3)N=C2C)ccc1OC(=O)c1ccco1	90.7
CCN1CCN(Cc2ccc(NC(=O)c3ccc(C)c(NC(=O)c4cc(-c5ccc(Br)cc5)n[nH]4)c3)cc2C(F)(F)F)CC1	45.3
Clc1ccc(/C=N/Nc2ncnc3ccccc23)cc1Cl	42.8
CN(C)CCCNC(=O)C[C@H]1C[C@H](C(=O)N2CCCCC2)[C@@]2(C)c3[nH]c4cc(-c5ccco5)ccc4c3CCN2C1=O	41.9
COc1ccc(Cl)cc1NC(=O)C(C)N1CCN(C/C=C/c2ccccc2)CC1 (stereo not drawn)	42.9
N#Cc1c(N)n(CCNC(=O)c2cccs2)c2nc3ccccc3nc12	89.8
Cc1ccc(C(=O)NC(C)c2nc3ccccc3n2CC(=O)Nc2c(C)cc(C)cc2C)cc1 (stereo not drawn)	-100.0*
Cc1cccc(NC(=O)c2sc3nc4c(c(-c5cccs5)c3c2N)CN(C)CC4)c1	49.9
CCCCCCc1cc2cc(-c3nnc(-c4cc(OC)c(OC)c(OC)c4)o3)c(=O)oc2cc1O	62.9
CCCN(CC(=O)Nc1ccccc1OC)C(=O)c1cc(S(=O)(=O)NCc2ccccc2)ccc1C	61.7
O=C(Nc1ccc2c(c1)OCO2)[C@@H]1[C@@H]2C(=O)N(C3CCCCC3)C(=O)[C@@H]2C2c3ccccc3C=CN21 (stereo partly drawn)	42.5
SMILES	Apaf-1 act
C#CCOCCOCCOCCNc1nc(N2CCN(C(=O)CCCCCCCCCCNC(=O)Cn3cc(CCCCCN)nn3)CC2)nc(N2CCN(C(=O)CCCCCCCCCCNC(=O)[C@H]([C@@H](C)CC)n3cc(CCCCN=C(N)N)nn3)CC2)n1	85.4
CC(C)c1ccc(S(=O)(=O)/N=C2/C=CC(=O)c3ccccc32)cc1	71.7
Cc1cccc(OCC(O)Cn2c(=N)n(Cc3ccccc3)c3ccccc32)c1 (stereo not drawn)	57.8
C#CCOCCOCCOCCNc1nc(N2CCN(C(=O)C([C@@H](C)CC)n3cc(C(N)COC(=O)C(F)(F)F)nn3)CC2)nc(N2CCN(C(=O)[C@H](Cc3cc4ccccc4[nH]3)n3cc(C(N)CO)nn3)CC2)n1 (stereo partly drawn)	49.2
CCN1CCCC1CNC(=O)c1cc2c(-c3ccc(Cl)cc3)nn(C)c2s1 (stereo not drawn)	49.2
Cc1cnc(NC(=O)C2=C(O)c3ccccc3S(=O)(=O)N2C)s1	-2.0
O=C(Cc1ccc(Br)cc1)Nc1ccccc1N1CCCC1	-65.5*
CCCC(CCC)C(=O)O	-6.2
c1ccc2c(NCCCN3CCOCC3)c3ccccc3nc2c1	-62.7*
O=C(Nc1ccnn1C1CCN(C/C=C/c2ccccc2)CC1)c1ccccc1Cl	-61.3*
CCOC(=O)c1cc2cc3ccccc3cc2[nH]1	58.4
Cc1oc2c(c1C(=O)c1ccccc1)C(=O)C(=O)c1ccccc1-2	91.4
CCOc1cc(/C=C2\C(=O)N(CCC#N)N=C2C)ccc1OCC(N)=O	57.8
C=C(C)C(=O)Nc1cccc(C2=NOC3(C2)C[C@@H](C(N)=O)N(C(=O)c2ccc(OC)cc2)C3)c1 (stereo partly drawn)	-339.8*
O=C(O)CCC1c2cc3c4cc2OC2Oc5cc6c(cc51)C(CCC(=O)O)c1cc5c7cc1OC(O6)c1cc6cc(c1)Oc1cc(cc(C(=O)O)c1)Oc1cc8cc(c1)C(Oc1cc(c(cc1C5CCC(=O)O)C3CCC(=O)O)OC(O4)c1cc(cc(c1)Oc1cc(cc(C(=O)O)c1)O8)Oc1cc(cc(C(=O)O)c1)Oc1cc(cc2c1)Oc1cc(cc(C(=O)O)c1)O6)O7 (stereo not drawn)	98.7
CC(NC(=O)CC1CCCCC1)c1ccccc1 (stereo not drawn)	-109.4*
CN(CC(=O)Nc1ccc(Cl)cc1)C(=O)c1sccc1-c1ccccc1	45.9
Oc1ccc(N=Cc2ccc(OCc3ccccc3)cc2)cc1	92.7
Cc1ccc(C)c(NC(=O)/C(C#N)=C/c2ccc(Sc3nncn3C)c([N+](=O)[O-])c2)c1	-217.2*
C=C(C)C(=O)Nc1ccc2c(c1)OCCOCCOCCO2	-447.5*
CCCCCCCCCCOC(=O)Cn1c(COc2ccc(Cl)cc2)[n+](C)c2ccccc21	84.5
NC(=O)CC1Nc2cccc3cccc(c23)NC1=O (stereo not drawn)	98.0
O=C(NCCc1c[nH]c2ccccc12)OCCSS(=O)(=O)O	-93.5*
